In ChEMBL document CHEMBL4828745, “Discovery and Structure-Activity Relationships of Quinazolinone-2-carboxamide Derivatives as Novel Orally Efficacious Antimalarials” (J Med Chem, 2021):

Columns and labels:
Plasmodium falciparum [1] = assay: Antimalarial activity against Plasmodium falciparum K1 harbouring Pf-crt, Pf-mdrl,Pf-dhfr, Pf-dhps mutated loci assessed as inhibition of parasite growth incubated for […] by [3H]hypoxanthine incorporation assay based liquid scintillation counting method; type: functional, organism-based
Method in brief: (§1)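 Drug-resistant laboratory P. falciparum strains were compared against the sensitive strain NF54. Growth inhibition was read by a modified [3H]hypoxanthine incorporation assay over 72 h. IC50 is the mean of two independent biological replicates. Chloroquine and artesunate served as controls.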

Plasmodium falciparum [2] = assay: Antimalarial activity against Plasmodium falciparum Dd2 harbouring Pf-crt, Pf-mdrl,Pf-dhfr, Pf-dhps mutated loci assessed as inhibition of parasite growth incubated for […] by [3H]hypoxanthine incorporation assay based liquid scintillation counting method; type: functional, organism-based; method in brief: as §1
Plasmodium falciparum [3] = assay: Antimalarial activity against Plasmodium falciparum TM90C2b harbouring Pf-crt, Pf-mdrl,Pfd-hfr, Pf-cytbQ0 mutated loci assessed as inhibition of parasite growth incubated for […] by [3H]hypoxanthine incorporation assay based liquid scintillation counting method; type: functional, organism-based; method in brief: as §1
Plasmodium falciparum [4] = assay: Antimalarial activity against Plasmodium falciparum Cam3.1 harbouring Pf-crt, Pf-mdrl,Pf-dhfr, Pf-dhps, pf-kelch13 mutated loci assessed as inhibition of parasite growth incubated for […] by [3H]hypoxanthine incorporation assay based liquid scintillation counting method; type: functional, organism-based; method in brief: as §1
Plasmodium falciparum [5] = assay: Antimalarial activity against Plasmodium falciparum 7G8 harbouring Pf-crt, Pf-mdrl,Pf-dhfr, Pf-dhps mutated loci assessed as inhibition of parasite growth incubated for […] by [3H]hypoxanthine incorporation assay based liquid scintillation counting method; type: functional, organism-based; method in brief: as §1
Plasmodium falciparum [6] = assay: Antiplasmodial activity against Plasmodium falciparum 3D7 infected in human erythrocyte assessed as intraerythrocytic growth inhibition incubated for 72 hrs by DAPI-staining based imaging analysis; type: functional, organism-based; conditions: 3D7, 72 h
Method in brief: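 P. falciparum 3D7 cultured in RPMI1640 with hypoxanthine, HEPES, 2.5 mg/mL AlbuMAX II and 5% human serum. Sorbitol-synchronized rings exposed 72 h at 37 °C under 5% CO2/5% O2, then DAPI-stained with saponin/Triton X-100 for 8 h in the dark. High-content imaging with spot detection. Duplicate points. Reference antimalarials run in each assay.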

Plasmodium falciparum [7] = assay: Antimalarial activity against Plasmodium falciparum NF54 assessed as inhibition of parasite growth incubated for 72 hrs by [3H]hypoxanthine incorporation assay based liquid scintillation counting method
[8] = target: T1, Interstitial collagenase (Homo sapiens) (UniProt P03956); assay: Inhibition of human MMP1 assessed as fluorescence intensity using DNP-Pro-Cha-Gly-Cys(Me)-His-Ala-Lys(n-Me-Abz)-NH2 as substrate at 10 uM incubated for 20 mins relative to control
T1 sequence (whole entry): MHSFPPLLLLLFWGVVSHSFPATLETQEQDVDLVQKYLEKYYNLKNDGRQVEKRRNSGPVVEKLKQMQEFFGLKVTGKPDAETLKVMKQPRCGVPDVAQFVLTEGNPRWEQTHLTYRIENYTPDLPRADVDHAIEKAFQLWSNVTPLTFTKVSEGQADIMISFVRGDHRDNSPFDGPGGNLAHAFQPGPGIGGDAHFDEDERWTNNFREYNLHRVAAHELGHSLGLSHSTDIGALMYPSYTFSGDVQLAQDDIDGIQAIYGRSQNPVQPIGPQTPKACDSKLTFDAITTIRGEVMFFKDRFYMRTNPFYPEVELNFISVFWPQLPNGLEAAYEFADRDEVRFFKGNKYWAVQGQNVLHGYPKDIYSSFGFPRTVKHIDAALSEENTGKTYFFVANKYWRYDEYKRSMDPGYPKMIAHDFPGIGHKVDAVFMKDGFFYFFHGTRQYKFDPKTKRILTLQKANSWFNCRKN

[9] = target: Matrix metalloproteinase-14 (Homo sapiens) (UniProt P50281); assay: Inhibition of human MMP14 assessed as fluorescence intensity using Mca-Pro-Leu-Ala-Cys(p-OmeBz)-Trp-Ala-Arg(Dpa)-NH2 as substrate at 10 uM incubated for 60 mins relative to control
[10] = AUC (0 to infinity) in Sprague-Dawley rat at 1 mg/kg, iv by LC-MS analysis; type: ADME, organism-based; parameters: route intravenous, time infinity, dose 1 mg/kg; conditions: in vivo
Method in brief: (§2)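 Male Sprague Dawley rats (n = 3) dosed IV at 1 mg/kg with the Na·4H2O salt in 50% DMA/50% PEG400. Plasma concentration–time profiles were obtained, and non-compartmental parameters are given as mean ± SD.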

[11] = Tmax in Sprague-Dawley rat at 5.6 mg/kg, po by LC-MS analysis; type: ADME, organism-based; conditions: in vivo
Method in brief: (§3)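 Male Sprague Dawley rats (n = 3) dosed orally at 5.6 mg/kg with the Na·4H2O salt suspended in 0.5% methyl cellulose in water. Plasma was sampled over time. Bioavailability was taken relative to the 1 mg/kg IV arm.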

[12] = Plasma clearance in Sprague-Dawley rat at 1 mg/kg, iv by LC-MS analysis; type: ADME, organism-based; method in brief: as §2
[13] = AUC (0 to infinity) in Swiss outbred mouse at 0.95 mg/kg, iv by LC-MS analysis; type: ADME, organism-based; parameters: route intravenous, time infinity, dose 0.95 mg/kg; conditions: in vivo
[14] = Plasma clearance in Swiss outbred mouse at 0.95 mg/kg, iv by LC-MS analysis; type: ADME, organism-based
[15] = AUC (0 to infinity) in Sprague-Dawley rat at 5.6 mg/kg, po by LC-MS analysis; type: ADME, organism-based; parameters: time infinity, route oral, dose 5.6 mg/kg; conditions: in vivo; method in brief: as §3
[16] = Half life in Sprague-Dawley rat at 1 mg/kg, iv by LC-MS analysis; type: ADME, organism-based; conditions: in vivo; method in brief: as §2
[17] = Volume of distribution at steady state in Sprague-Dawley rat plasma at 1 mg/kg, iv by LC-MS analysis; type: ADME, organism-based; conditions: read-out: Vdss; method in brief: as §2
[18] = Oral bioavailability in Sprague-Dawley rat at 5.6 mg/kg by LC-MS analysis; type: ADME, organism-based; conditions: in vivo; method in brief: as §3
[19] = Cmax in Sprague-Dawley rat at 5.6 mg/kg, po by LC-MS analysis; type: ADME, organism-based; parameters: route oral, dose 5.6 mg/kg; conditions: in vivo; method in brief: as §3
[20] = Clearance in Swiss outbred mouse blood at 0.95 mg/kg, iv by LC-MS analysis; type: ADME, organism-based
[21] = Half life in Sprague-Dawley rat at 5.6 mg/kg, po by LC-MS analysis; type: ADME, organism-based; conditions: in vivo; method in brief: as §3

Question: With `C[C@H]1[C@H](OC(=O)CCC(=O)O)O[C@@H]2O[C@@]3(C)CC[C@H]4[C@H](C)CC[C@@H]1[C@@]24OO3` [ARTESUNATE] as the compound, how does the IC50 (Plasmodium falciparum [1]) read?
Answer: 4 nM

Question: And the IC50 (Plasmodium falciparum [2])?
Answer: 6 nM

Question: And the IC50 (Plasmodium falciparum [3])?
Answer: 2 nM

Question: And the IC50 (Plasmodium falciparum [4])?
Answer: 4 nM

Question: What about the IC50 (Plasmodium falciparum [5]) of the same compound?
Answer: 3 nM

Question: What about the IC50 (Plasmodium falciparum [6]) of the same compound?
Answer: 0.6 nM

Question: And the IC50 (Plasmodium falciparum [7])?
Answer: 6 nM

Question: What does the source list for `CCc1cccc(CNC(=O)c2nc3cccc(COCc4ccc(C(=O)O)cc4)c3c(=O)[nH]2)c1`?
Answer: inhibition [8]: 11.3%; inhibition [9]: 10.8%

Question: For `CCN(CC)CCCC(C)Nc1ccnc2cc(Cl)ccc12` (centres undefined) [CHLOROQUINE], which IC50 (Plasmodium falciparum [2]) is on record?
Answer: 10 nM

Question: And the IC50 (Plasmodium falciparum [3])?
Answer: 67 nM

Question: And the IC50 (Plasmodium falciparum [4])?
Answer: 160 nM

Question: For `CCc1cccc(CNC(=O)c2nc3cccc(COCc4ccc(C(=O)[O-])cc4)c3c(=O)[nH]2)c1.O.O.O.O.[Na+]`, which AUC(0-inf) [10] is on record?
Answer: 3.7 µM·h

Question: And the Tmax [11]?
Answer: 0.5 h

Question: What about the clearance [12] of the same compound?
Answer: 9.5 mL/min/kg

Question: What about the AUC(0-inf) [13] of the same compound?
Answer: 1.1 µM·h

Question: And the clearance [14]?
Answer: 31 mL/min/kg

Question: And the AUC(0-inf) [15]?
Answer: 6.9 µM·h

Question: And the half-life [16]?
Answer: 5.3 h

Question: What about the Vd [17] of the same compound?
Answer: 0.88 L/kg

Question: What about the bioavailability [18] of the same compound?
Answer: 34%

Question: What about the Cmax [19] of the same compound?
Answer: 1700 nM

Question: And the clearance [20]?
Answer: 57 mL/min/kg

Question: What about the half-life [21] of the same compound?
Answer: 3.2 h
